Reference: ChEMBL document CHEMBL4480411, “Discovery of Second Generation RORγ Inhibitors Composed of an Azole Scaffold” (J Med Chem, 2019)
Activity calls are given as the source filed them. No cut-off for these calls is given here.

How the values were obtained:
[1] = biological target: T1, Nuclear receptor ROR-gamma (Homo sapiens, UniProt P51449); test: Inhibition of human GAL4-fused RORgamma LBD transcriptional activity expressed in CHOK1 cells after 2 days by luciferase reporter gene assay; type: cell-based
T1 sequence (P51449 whole entry): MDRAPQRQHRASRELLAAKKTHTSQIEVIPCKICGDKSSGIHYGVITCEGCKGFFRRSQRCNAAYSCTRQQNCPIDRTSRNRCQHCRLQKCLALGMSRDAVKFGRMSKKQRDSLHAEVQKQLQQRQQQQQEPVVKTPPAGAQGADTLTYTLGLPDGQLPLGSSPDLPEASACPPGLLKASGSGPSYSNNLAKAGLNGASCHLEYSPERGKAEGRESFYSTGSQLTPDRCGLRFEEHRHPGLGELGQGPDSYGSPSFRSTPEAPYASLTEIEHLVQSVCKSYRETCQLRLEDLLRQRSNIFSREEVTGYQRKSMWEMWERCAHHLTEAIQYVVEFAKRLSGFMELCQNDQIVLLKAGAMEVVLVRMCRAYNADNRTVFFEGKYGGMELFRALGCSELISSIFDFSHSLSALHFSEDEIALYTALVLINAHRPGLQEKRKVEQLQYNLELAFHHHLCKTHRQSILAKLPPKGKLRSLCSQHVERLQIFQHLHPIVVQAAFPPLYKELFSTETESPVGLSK

[2] = MRT in CD(SD) rat at 3 mg/kg, po; type: ADME, organism-based; settings: in vivo
[3] = Lipophilicity, log D of the compound; type: physicochemical; settings: octanol/water
[4] = Oral bioavailability in CD(SD) rat at 3 mg/kg; type: ADME, organism-based; settings: in vivo
[5] = Terminal half life in CD(SD) rat at 1 mg/kg, iv; type: ADME, organism-based; settings: in vivo, read-out: beta t1/2 (converted)
[6] = biological target: T2, Peroxisome proliferator-activated receptor gamma (Homo sapiens, UniProt P37231); test: Inhibition of GAL4-fused human PPARgamma transcriptional activity expressed in CHOK1 cells after 2 days by luciferase reporter gene assay; type: cell-based
T2 sequence (P37231 whole entry): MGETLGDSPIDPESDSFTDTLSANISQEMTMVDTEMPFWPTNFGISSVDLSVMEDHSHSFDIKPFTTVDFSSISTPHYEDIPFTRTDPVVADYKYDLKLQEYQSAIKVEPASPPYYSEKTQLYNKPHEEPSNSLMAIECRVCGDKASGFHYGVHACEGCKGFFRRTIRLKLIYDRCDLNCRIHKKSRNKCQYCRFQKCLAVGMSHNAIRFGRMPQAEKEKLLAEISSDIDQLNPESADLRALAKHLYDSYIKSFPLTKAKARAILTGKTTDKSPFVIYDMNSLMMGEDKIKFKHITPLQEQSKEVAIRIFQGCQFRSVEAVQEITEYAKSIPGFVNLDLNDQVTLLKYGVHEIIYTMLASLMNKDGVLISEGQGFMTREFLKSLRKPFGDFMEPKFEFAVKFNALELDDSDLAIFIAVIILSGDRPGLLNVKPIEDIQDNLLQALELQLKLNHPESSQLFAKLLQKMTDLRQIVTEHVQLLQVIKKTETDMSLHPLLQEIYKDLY

Cytochrome P450 1A2 = biological target: T3, Cytochrome P450 1A2 (Homo sapiens, UniProt P05177); test: Time-dependent inhibition of human CYP1A2; type: ADME
T3 sequence (P05177 whole entry): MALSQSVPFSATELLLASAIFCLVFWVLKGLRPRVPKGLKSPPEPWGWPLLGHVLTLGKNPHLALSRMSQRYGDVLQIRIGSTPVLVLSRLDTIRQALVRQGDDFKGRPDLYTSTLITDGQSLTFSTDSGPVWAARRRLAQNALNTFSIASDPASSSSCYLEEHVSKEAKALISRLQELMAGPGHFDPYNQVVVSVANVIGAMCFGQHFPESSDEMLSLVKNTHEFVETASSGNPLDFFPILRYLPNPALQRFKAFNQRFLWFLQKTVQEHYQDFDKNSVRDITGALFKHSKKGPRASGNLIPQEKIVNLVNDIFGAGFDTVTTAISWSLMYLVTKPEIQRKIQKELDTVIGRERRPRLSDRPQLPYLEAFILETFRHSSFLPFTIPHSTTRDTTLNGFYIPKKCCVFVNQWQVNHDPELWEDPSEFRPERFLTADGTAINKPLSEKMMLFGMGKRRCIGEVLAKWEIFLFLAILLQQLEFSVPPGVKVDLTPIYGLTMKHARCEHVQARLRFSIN

Mus musculus = test: Anti-inflammatory activity in C57BL/6 mouse model of IL23-induced dermatitis assessed as inhibition of ear swelling at 3 to 30 mg/kg, po administered once daily from day 1 to 11 and measured on days 1, 5, 8, 10, 12 post dose; type: functional, organism-based
Procedure, shortened: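 IL-23 dermatitis: 250 ng recombinant mouse IL-23 in 20 μL PBS with 0.1% BSA injected intradermally into left ear of anesthetized mice on days 1, 3, 5, 8 and 10. Oral dosing at 3 and 30 mg/kg (vehicle 0.5% MC, 10 mL/kg) daily days 1–11. Left ear thickness measured by digital gauge on days 1, 5, 8, 10, 12; change from day 1 baseline.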

Cytochrome P450 2D6 = Cytochrome P450 2D6 (Homo sapiens, UniProt P10635); test: Time-dependent inhibition of human CYP2D6; type: ADME
[7] = biological target: T4, Nuclear receptor ROR-alpha (Homo sapiens, UniProt P35398); test: Inhibition of GAL4-fused human RORalpha transcriptional activity expressed in CHOK1 cells after 2 days by luciferase reporter gene assay; type: cell-based
T4 sequence (P35398 whole entry): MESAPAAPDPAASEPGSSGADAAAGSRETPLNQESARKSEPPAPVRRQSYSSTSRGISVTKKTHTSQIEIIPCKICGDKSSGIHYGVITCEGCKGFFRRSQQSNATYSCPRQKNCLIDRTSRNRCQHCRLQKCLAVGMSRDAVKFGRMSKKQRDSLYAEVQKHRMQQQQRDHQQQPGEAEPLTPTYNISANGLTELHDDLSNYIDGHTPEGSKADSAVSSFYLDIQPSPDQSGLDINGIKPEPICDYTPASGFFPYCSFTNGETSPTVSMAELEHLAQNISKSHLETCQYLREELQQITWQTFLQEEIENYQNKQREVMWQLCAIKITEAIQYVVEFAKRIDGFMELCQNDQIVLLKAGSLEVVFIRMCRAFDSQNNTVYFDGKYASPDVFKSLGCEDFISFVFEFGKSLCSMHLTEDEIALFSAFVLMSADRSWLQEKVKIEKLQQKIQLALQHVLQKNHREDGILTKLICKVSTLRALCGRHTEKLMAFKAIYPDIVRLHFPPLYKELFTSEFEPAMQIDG

Cytochrome P450 2D6, sequence (P10635 whole entry, the tested form may be a part): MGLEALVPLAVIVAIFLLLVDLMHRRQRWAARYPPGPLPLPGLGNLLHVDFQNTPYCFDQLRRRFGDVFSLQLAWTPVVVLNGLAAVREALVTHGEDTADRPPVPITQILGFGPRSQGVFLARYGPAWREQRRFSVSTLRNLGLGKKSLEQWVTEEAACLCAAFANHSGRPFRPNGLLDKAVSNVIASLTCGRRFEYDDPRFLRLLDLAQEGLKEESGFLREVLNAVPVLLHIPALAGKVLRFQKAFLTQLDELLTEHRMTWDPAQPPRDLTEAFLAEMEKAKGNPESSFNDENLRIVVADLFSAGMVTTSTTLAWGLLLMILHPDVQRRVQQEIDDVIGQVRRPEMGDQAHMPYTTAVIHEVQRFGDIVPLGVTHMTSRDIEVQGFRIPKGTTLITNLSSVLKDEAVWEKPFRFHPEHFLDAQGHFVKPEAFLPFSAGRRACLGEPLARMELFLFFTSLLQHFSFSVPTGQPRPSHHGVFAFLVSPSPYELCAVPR

CC(C)(C)Cc1cc(-c2onc([C@@H](CCC(=O)[O-])CC(=O)Nc3ccc(Cl)cc3Cl)c2C2CC2)no1.[Na+]
EC50 [1]: 0.009 µM | MRT [2]: 4.9 h | logD [3]: 4.2 | bioavailability [4]: 72% | half-life [5]: 4.2 h | EC50 [6]: > 20 µM | IC50 (Cytochrome P450 1A2): > 50 µM | Activity (Mus musculus): Active | IC50 (Cytochrome P450 2D6): > 50 µM | EC50 [7]: > 20 µM
